{
  "source": "paper PMC4024982",
  "about": "(International Journal of Nanomedicine, 2014)",
  "format_in_all_cases": "in vivo, Sprague Dawley rats",
  "key": {"[1]": {"system": "rat knee osteoarthritis model", "test": "Micro-CT analysis of OA knee joints", "conditions": "6 weeks after injection", "in_short": "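Hind limbs from OA rats (female, 12-week-old SD; ACL/MCL transection with medial meniscectomy) given 0.2 mL intra-articular injection 3 weeks post-surgery, or left uninjected. Harvested 6 weeks post-injection and formalin-fixed. Micro-CT: 80 kVp, 500 μA, 0.21 s scan, 30 calibrations, 30.74 mm fields of view. BMD measured at the lateral femoral condyle. OA graded semiquantitatively by osteophytes and joint destruction.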"}, "[2]": {"system": "rat knee osteoarthritis model", "test": "Histological analysis, modified Mankin scoring", "conditions": "6 weeks after injection; scale 0–4; negative control 2.5±0.3"}, "caspase-8": {"system": "caspase-8", "test": "Immunofluorescence staining of knee joint sections", "conditions": "6 weeks after injection; diffuse positive staining in control", "in_short": "(§1)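 OA knees in female 12-week-old SD rats (ACL/MCL transection plus medial meniscectomy), injected intra-articularly with 0.2 mL at 3 weeks post-surgery, uninjected controls. Joints harvested 6 weeks post-injection and formalin-fixed. Sections immunostained for MMP-9, caspase-8, TIMP-1 and collagen II using Alexa Fluor 488/594 secondary antibodies, DAPI counterstain, then examined by fluorescence microscopy.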"}, "TIMP-1": {"system": "TIMP-1", "test": "Immunofluorescence staining of knee joint sections", "conditions": "6 weeks after injection; diffuse positive staining in control", "in_short": "as §1"}},
  "data": [
    {"substance": "Ac-KLDLKLDLKLDL-NH2 [SAP, Ac-KLDLKLDLKLDL-NH2]", "values": [
      {"measurement": "bone mineral density (lateral femoral condyle, micro-CT)", "setting": "[1]; control 1,067.0±12.2", "result": "1,033.3±17.4"},
      {"measurement": "Number of animals in each osteoarthritis grade: Grade 1", "setting": "[1]; micro-CT", "result": 1},
      {"measurement": "Number of animals in each osteoarthritis grade: Grade 2", "setting": "[1]; micro-CT", "result": 0},
      {"measurement": "Number of animals in each osteoarthritis grade: Grade 3", "setting": "[1]; micro-CT", "result": 2},
      {"measurement": "Number of animals in each osteoarthritis grade: Grade 4", "setting": "[1]; micro-CT", "result": 1},
      {"measurement": "Alcian blue staining component of modified Mankin score (proteoglycan content)", "setting": "[2]", "result": "0.5±0.3"},
      {"measurement": "caspase-8 immunofluorescence staining", "setting": "caspase-8", "result": "decreased expression"},
      {"measurement": "TIMP-1 immunofluorescence staining", "setting": "TIMP-1", "result": "decreased expression"}
    ]}
  ]
}
